FGF22 binding: binders of human FGF22 protein, primary screen, FGF22 synaptogenesis inhibitor project, biophysical, thermal shift, single point; Fibroblast growth factor 22 (Homo sapiens), Q9HCT0; recombinant FGF22 thermal shift, SYPRO orange fluorescence; percent of sucrose octasulfate shift, DMSO zero; activity (Tm shift, normalised), % at 9.99 µM; hit rate 1.5% among 340,000;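 active = mean Tm shift, scaled 0 neutral to 100 positive control, at about 1.3% or above, every replicate too, limit read from the data; inconclusive = no clear call, values can overlap the other calls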
Target sequence (Q9HCT0 whole entry, looked up): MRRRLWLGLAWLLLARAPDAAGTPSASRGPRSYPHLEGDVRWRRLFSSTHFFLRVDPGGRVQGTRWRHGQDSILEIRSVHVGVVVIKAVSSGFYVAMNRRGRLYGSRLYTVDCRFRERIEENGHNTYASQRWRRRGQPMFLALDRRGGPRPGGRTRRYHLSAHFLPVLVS
FN deposit inh: inhibitors of fibronectin matrix deposition, primary screen, AH1F cells, Alexa488-fibronectin fluorescence, plate reader | AH1F fibroblasts, overnight | inhibition, % at 12.6 µM | hit rate 0.086% among 350,000 | AID 743247, 2014;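 active = mean inhibition across replicates of 30% or more, regardless of how many single replicates reach that level; inconclusive = mean under 30% yet at least half of replicates reach 30%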;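 note: positive control wells lacked labelled fibronectin entirely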
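Assay system: AH1F fibroblasts / Quantity: 10000 cells per well / Medium: DMEM plus 2% serum, read in PBS / Reagent: labelled fibronectin 24 nM / Dosing: single dose, pinned / Times: 1 h cell attachment, overnight exposure to compound and label / Signal: fluorescence, ex 485 nm, em 525 nm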
PGC1a acetyl inh: inhibitors of PGC1a acetylation signal, primary screen, cell-based, U2OS, AlphaScreen, inhibitor mode | hit rate 0.17% among 350,000 | inhibition, % at 15.6 µM | AlphaScreen anti-acetyl-lysine; with virally co-expressed GCN5 acetyltransferase;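 active = every replicate shows inhibition of at least 40%; inconclusive = mean inhibition at least 40% but some replicate below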;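 note: 0% = neutral control wells and 100% = positive control wells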
Env fusion inh: inhibitors of HIV-1 Env-driven cell-cell fusion, primary screen, HeLa-JRFL effector, CEM21 target cells, luciferase; hit rate 1.1% among 360,000; inhibition, % at 12.3 µM;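 active = mean replicate inhibition score of at least 50 and every replicate individually at or above 50; inconclusive = only one of the two criteria met; inactive = mean below 50 and not all replicates reaching 50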;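 note: 0% = plate neutral controls and 100% = maraviroc near 300 nM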
PAX8 reporter: inhibitors of PAX8-driven TPO luciferase reporter, primary screen, RMG-I cells, single concentration. SteadyGlo, 24 h. inhibition, % at 12.6 µM. hit rate 1.2% among 360,000. AID 652154, 2013;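 active = mean replicate inhibition at least 60% with every replicate also reaching 60%; inconclusive = only one of the two criteria is met; inactive = mean below 60% and not all replicates reaching 60%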;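 note: luciferase light reporting Pax8 driven TPO promoter activity; plate controls were median of neutral control wells for no effect and mitoxantrone controls for full effect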
EWS-Fli block: EWS/Fli-driven NR0B1 reporter inhibitors, primary screen, A673 cells, NR0B1 luciferase, luminescence, MLPCN library; hit rate 0.67% among 350,000; viability-normalised; AID 651661, 2012; inhibition, % at 12.6 µM;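 active = mean inhibition of at least 50% after viability correction, with every replicate also passing that limit; inconclusive = mean reaches 50% but only one of two replicates passes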;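 note: firefly luciferase signal divided by Alamar Blue viability fluorescence both relative to DMSO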
The depositor's hits bear a star; i = inactive; ? = inconclusive; . = no result given; [ ] = remark or other dose. Hits are enriched below; roughly 3.1% of the tested compounds scored in any of these assays.

SMILES	FGF22 binding	FN deposit inh	PGC1a acetyl inh	Env fusion inh	PAX8 reporter	EWS-Fli block
O=C(O)CCSc1ncnc2sc(-c3ccccc3)cc12	0.3	2.8	4.4	68.4*	0.0	69.4*
C[C@H](NC(=O)c1ncn2c1c(=O)[nH]c1ccc(Br)cc12)c1ccccc1	-0.5	2.3	.	57.0*	-2.4	7.6
O=C(/C=C/c1ccccc1)NC(NC(=S)Nc1cccc(Cl)c1)C(Cl)(Cl)Cl (centres undefined)	.	.	-15.7	63.3*	.	.
C=CCC[C@H](Cc1ccc(F)cc1)C(=O)OC[C@@H](Cc1c[nH]c2ccccc12)NC(=O)[C@H](CC=C)CC(=O)NCCO	-0.4	-6.3	-14.5	30.0	28.5	-2.1
CCN1[C@@H]2c3ccc(-c4cccnc4)c(=O)n3C[C@H]1[C@H](CO)[C@H]2C(=O)NC1CCCC1	.	.	9.1	.	.	-9.2
COc1ccc(-c2oc3c(c2C(=O)OCCO)C(OCCO)CCC3)cc1 (centres undefined)	-0.1	.	.	10.8	20.1	-5.0
CC(=O)c1ccc([C@H]2C[C@@]34CN(C(=O)OC(C)(C)C)S(=O)(=O)[C@H]3C[C@H]2O4)cc1	-0.1	1.1	3.9	67.7*	1.2	-11.0
N=C1/C(=C/c2ccco2)C(=O)N=C2SC(CC(=O)N3CCCC3)=NN12	-0.1	1.0	3.7	1.8	-8.7	.
Cc1csc(SCC(=O)c2c(N)n(CC(C)C)c(=O)n(C)c2=O)n1	.	-2.8	-2.8	89.5*	.	.
CCC(=O)N[C@@H]1CC[C@H](CCn2cc(CN(C)C)nn2)O[C@@H]1CO	0.0	-8.1	2.0	-14.8[16.7 µM]	-12.0	-6.2
O=C1C=C(c2ccc(F)cc2OCc2ccccc2)C[C@@H](c2ccc(Cl)cc2)C1	0.0	-5.7	-1.4	75.8*	14.9	17.5
C[C@@H]1CN([C@@H](C)CO)C(=O)c2cc(NC(=O)Nc3ccc(F)cc3)ccc2O[C@@H](C)CCCCO[C@H]1CN(C)Cc1ccc(Cl)c(Cl)c1	0.0	.	6.0	48.0[16.7 µM]	71.8*	4.1
COC(=O)COc1ccc(/C=N/NC(=O)c2ccc(N(Cc3ccccc3)S(C)(=O)=O)cc2)cc1	-0.2	-4.7	.	4.0	61.8*	36.3
Cc1cc2nc(/C=C/c3nc4cc(C)c(C)cc4[nH]3)[nH]c2cc1C	0.0	6.2	-4.8	-11.7	7.1	21.9
O=C(NCCN1CCN(c2ccccc2)CC1)c1ccc2c(c1)[nH]c(=S)n1c3ccccc3nc21	43.3*	8.5	7.1	5.0	-10.0	-18.1
CC(=O)c1c(C)[n+]([O-])c2ccc3c(non3O)c12	-0.1	9.1	.	14.8	4.2	-60.2
C[C@H](CO)N1C[C@H](C)[C@@H](CN(C)S(C)(=O)=O)OCCCC[C@H](C)Oc2ccc(NS(C)(=O)=O)cc2C1=O	0.2	.	-0.5	11.0[16.7 µM]	-19.1	-14.0
O=C(CSc1n[nH]c(=O)[nH]c1=O)c1ccc([N+](=O)[O-])cc1	-0.2	5.6	-5.5	-12.6	7.5	0.6
CCCn1c(SCC(=O)Nc2cc(C)on2)nc2c1c(=O)n(C)c(=O)n2C	.	-8.1	.	-43.3	.	.
CN(C)S(=O)(=O)c1cccc(NC(=O)COc2ccccc2C(=O)Nc2ccccc2)c1	-0.1	6.1	-12.5	.	37.8	13.5
CC(=O)N[C@@H]1CC[C@H](CCNC(=O)C2CCC2)O[C@H]1CO	-0.2	-13.2	1.1	-0.2[16.7 µM]	-17.4	-4.6
COc1ccc(-c2cc3ccccc3cn2)cc1	43.9*	-1.9	6.0	.	-31.4	18.2
CCNC(=O)[C@H]1[C@H](CO)[C@H]2Cn3c(ccc(-c4ccccc4F)c3=O)[C@@H]1N2CC	0.0	.	.	.	-11.3	-4.5
CCCNC(=O)N1CC(=O)N2[C@H](CO)[C@H](c3ccc(C#CCC4CCCC4)cc3)[C@@H]2C1	.	-5.2	-7.0	.	.	0.5
CN(C)C(=O)c1ccc(-c2cccc(-c3nc(C(=O)NC4CCCC4)cc4c3[C@H](CCO)N([S@@](=O)C(C)(C)C)C4)c2)cc1	-0.2	8.8	-2.3	-7.3[16.7 µM]	18.2	10.6
SMILES	FGF22 binding	FN deposit inh	PGC1a acetyl inh	Env fusion inh	PAX8 reporter	EWS-Fli block
O=C(Nc1ccc(Cl)cc1)C1CCCN(C2=NS(=O)(=O)c3ccccc32)C1 (centres undefined)	-0.1	2.9	8.3	70.4*	36.6	-3.0
Cc1ccc(OCc2nnc(N)s2)cc1	43.6*	-3.2	-1.2	11.9	-45.1	-25.3
C[C@@H]1CCCCO[C@@H](CN(C)Cc2ccc(C(F)(F)F)cc2)[C@H](C)CN([C@H](C)CO)C(=O)c2cc(NC(=O)Nc3ccc(C(F)(F)F)cc3)ccc2O1	-0.1	-4.9	6.1	70.2*[16.7 µM]	68.5*	-0.3
Cc1ccc(C(=O)N/N=C/c2ccc(-c3cccc(C(F)(F)F)c3)o2)cn1	-0.2	0.7	5.2	-98.5	25.4	50.4*
O=C(Nc1ccc(S(=O)(=O)NC2=NCCCCC2)cc1)c1ccc([N+](=O)[O-])s1	-0.3	0.3	-43.0	-8.6	94.8*	59.4*
C=CCN1C(=O)C(CC(=O)Nc2ccc(OCC)cc2)N(Cc2ccccn2)C1=S (centres undefined)	1.1	-7.6	-14.4	-15.0	-18.2	-10.2
Cc1cc(C)c(CN2CCN(C(=O)Cn3cnc4c(NCc5ccccc5)ncnc43)CC2)c(C)c1	-0.5	.	.	87.2*	22.8	21.3
O=C1c2ccccc2C(=O)N1CC(=O)N1c2ccccc2CCc2ccccc21	.	-2.2	6.0	-34.3	16.0	.
Cc1ccc(CN2CCC(CO)(CC3CCCCO3)CC2)o1 (centres undefined)	0.3	11.7	-0.9	-1.5	13.9	-3.3
CN1[C@@H]2c3ccc(/C=C/c4ccccc4)c(=O)n3C[C@H]1[C@H](CO)[C@H]2C(=O)NC1CCCC1	.	-6.0	-10.9	1.7[16.7 µM]	-12.9	-2.9
C[C@H]1CN([C@@H](C)CO)C(=O)Cc2cc(NC(=O)c3ccncc3)ccc2O[C@H]1CN(C)Cc1ccc(-c2ccccc2)cc1	-0.2	.	-7.9	-10.5[16.7 µM]	68.8*	-13.8
C[C@@H](NC(=O)C[C@@H]1CC[C@H]2[C@@H](COC[C@@H](O)CN2C(=O)Nc2cccc(Cl)c2)O1)c1ccccc1	0.6	0.3	3.6	6.9[16.7 µM]	-33.4	-11.8
CC(C)CC#Cc1ccc2c(c1)O[C@@H](CN(C)Cc1cccc(F)c1)[C@H](C)CN([C@@H](C)CO)S2(=O)=O	0.1	25.7	19.9	-15.9[16.7 µM]	.	20.6
C[C@@H]1CN([C@H](C)CO)C(=O)Cc2cc(NS(=O)(=O)c3ccccc3)ccc2O[C@@H]1CN(C)C(=O)Nc1ccccc1	-0.1	.	-5.4	1.1[16.7 µM]	-10.4	-1.6
Cc1ccc(S(=O)(=O)N[C@@H]2CC[C@@H](CCn3cc(-c4cccc(F)c4)nn3)O[C@H]2CO)cc1	0.1	-0.3	-21.9	3.9[16.7 µM]	8.6	13.0
CCc1nc2ccc(C(=O)NCCN3CCNC3=O)cn2c1N(CC)Cc1cccc(Br)c1	-0.1	-7.0	.	72.0*	-9.4	7.5
Cc1ccc(S(=O)(=O)N(C)C[C@@H]2Oc3ccc(NC(=O)NC4CCCCC4)cc3C(=O)N([C@H](C)CO)C[C@@H]2C)cc1	-0.4	.	-10.5	.	16.5	11.2
